These results are taken from ChEMBL document CHEMBL1139469, “Synthesis and 3D QSAR of new pyrazolo[3,4-b]pyridines: potent and selective inhibitors of A1 adenosine receptors” (J Med Chem, 2005).

Each structure is given as a SMILES string.

Assay [1] addresses T1, Adenosine receptor A1 (Bos taurus) (UniProt P28190).
T1 sequence (whole entry): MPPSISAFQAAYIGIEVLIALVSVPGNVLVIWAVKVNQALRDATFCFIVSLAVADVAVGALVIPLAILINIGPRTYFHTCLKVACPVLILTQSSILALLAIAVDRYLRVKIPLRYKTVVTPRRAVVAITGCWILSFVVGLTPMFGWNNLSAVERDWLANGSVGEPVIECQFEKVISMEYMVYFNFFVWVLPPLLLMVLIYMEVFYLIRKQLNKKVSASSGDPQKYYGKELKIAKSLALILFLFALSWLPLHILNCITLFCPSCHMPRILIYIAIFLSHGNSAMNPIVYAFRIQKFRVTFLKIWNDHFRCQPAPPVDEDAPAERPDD
In words: Displacement of [3H]DPCPX from adenosine A1 receptor in bovine cerebral cortical membranes at 10 uM. The assay is classed as cell membranes. In outline: (§1)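 [3H]DPCPX was displaced from A1 sites in bovine cortical membranes. Compounds were taken up in DMSO and diluted in assay buffer, with DMSO at 2% or less final. Ki used at least six concentrations across 3 orders of magnitude and was the mean ± SEM of three independent assays in triplicate.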

Assay [2] addresses Adenosine receptor A1 (Bos taurus) (UniProt P28190). In words: Displacement of [3H]DPCPX from bovine adenosine A1 receptor in bovine cortical membranes.
The subject of assay [3] is Adenosine receptor A2a (Bos taurus). In words: Displacement of [3HCGS21680 from adenosine A2A receptor in bovine striatal membranes at 10 uM.
Assay [4] concerns the target T2, Adenosine receptor A1 (Bos taurus, UniProt P28190).
T2 sequence (P28190 whole entry): T1 sequence (whole entry)
Put plainly: Displacement of [3H]DPCPX from adenosine A1 receptor in bovine cerebral cortical membranes. The assay is classed as cell membranes. The method in brief:
as §1
A general note: In a radioligand displacement assay an active substance lowers the binding of a labelled ligand.

The target of assay [5] is Adenosine receptor A2a (Bos taurus). In words: Displacement of [3H]CGS-21680 from adenosine A2A receptor in bovine striatal membranes.
Assay [6] has as its target T3, Adenosine receptor A3 (Homo sapiens) (UniProt P0DMS8).
T3 sequence (whole entry): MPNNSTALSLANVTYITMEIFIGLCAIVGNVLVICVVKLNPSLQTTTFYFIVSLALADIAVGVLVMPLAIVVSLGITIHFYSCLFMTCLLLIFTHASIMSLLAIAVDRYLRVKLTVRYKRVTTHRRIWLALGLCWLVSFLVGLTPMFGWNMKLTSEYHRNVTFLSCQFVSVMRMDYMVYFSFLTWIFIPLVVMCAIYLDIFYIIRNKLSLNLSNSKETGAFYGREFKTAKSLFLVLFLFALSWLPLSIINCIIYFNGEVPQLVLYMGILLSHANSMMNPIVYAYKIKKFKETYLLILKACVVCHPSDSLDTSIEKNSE
Put plainly: Displacement of [125I]AB-MECA from human adenosine A3 receptor expressed in CHO cells at 10 uM.

Assay [7] has as its target T4, Adenosine receptor A1 (Homo sapiens, UniProt P30542).
T4 sequence (P30542 whole entry): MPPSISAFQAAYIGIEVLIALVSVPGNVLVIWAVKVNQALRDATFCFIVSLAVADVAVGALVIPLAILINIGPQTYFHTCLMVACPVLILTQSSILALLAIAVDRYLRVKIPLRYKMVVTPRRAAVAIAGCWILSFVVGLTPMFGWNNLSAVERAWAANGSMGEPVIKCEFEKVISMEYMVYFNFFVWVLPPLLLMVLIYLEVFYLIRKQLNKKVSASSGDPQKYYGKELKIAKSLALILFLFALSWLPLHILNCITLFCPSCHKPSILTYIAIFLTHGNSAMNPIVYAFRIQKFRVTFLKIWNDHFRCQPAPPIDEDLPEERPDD
Put plainly: Displacement of [3H]DPCPX from human adenosine A1 receptor expressed in CHO cells. The assay is classed as cell-based. In outline: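 Binding used CHO cells transfected with human A1 receptor, with displacement of specific [3H]DPCPX binding. Ligands were in DMSO diluted into buffer, with no more than 2% DMSO final, over at least six concentrations spanning 3 orders of magnitude. Ki values were means ± SEM of three separate assays, each performed in triplicate.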

The target of assay [8] is T2, Adenosine receptor A1. In words: Displacement of [3H]DPCPX from adenosine A1 receptor in bovine cerebral cortical membranes in absence of GTP. Format: cell membranes. In outline:
(§2)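 [3H]DPCPX competition binding on bovine cortical membranes, run side by side without and with 1 mM GTP. Compounds dissolved in DMSO and diluted in assay buffer, final DMSO at most 2%. At least six concentrations spanning 3 orders of magnitude were used. Ki given as mean ± SEM of three experiments.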

Assay [9] concerns the target T2, Adenosine receptor A1. Put plainly: Displacement of [3H]DPCPX from adenosine A1 receptor in bovine cerebral cortical membranes in presence of GTP. Format: cell membranes. In outline:
as §2

The inhibition is the change of the read-out against control, counted positive when it falls. High values mean strong suppression, low ones little suppression. The term Ki denotes a measure of affinity in units of concentration, obtained from inhibition or displacement.

With `CCCCOC(=O)c1cnc2c(cnn2CC(Cl)c2ccccc2)c1NCc1ccccc1` (stereo unspecified), the inhibition in assay [1] came to 27%; in assay [3], 5%. In addition, in [2], the affinity, expressed as Ki, was 10000 nM.

For `CC(C)OC(=O)c1cnc2c(cnn2CC(Cl)c2ccccc2)c1NCCc1ccccc1` (stereo unspecified), the Ki at Adenosine receptor A1 [4] is 31 nM; in assay [5], 1520 nM; in [2], 31.6 nM. Moreover, the inhibition in [6] was 0%.

With `COC(=O)c1cnc2c(cnn2CC(Cl)c2ccccc2)c1N1CCOCC1` (stereo unspecified), the inhibition in assay [1] worked out at 51%; in assay [3], 0%. This compound had a Ki in assay [2] of 10000 nM.

For the compound `CCCNc1c(C(=O)OC)cnc2c1cnn2CC(Cl)c1ccccc1` (stereo unspecified), the inhibitory constant (Ki) on Adenosine receptor A1 [4] was 170 nM; in assay [5], 7670 nM; in assay [2], 158 nM.

Consider `CCOC(=O)c1cnc2c(cnn2CC(Cl)c2ccccc2)c1NCCc1ccc(C)cc1` (stereo unspecified), for which the Ki on Adenosine receptor A1 [4] is 22 nM; in assay [2], 20 nM. In assay [6], the inhibition is 38%.

For `CCCCOC(=O)c1cnc2c(cnn2CC(Cl)c2ccccc2)c1NC1CC1` (stereo unspecified), the inhibitory constant (Ki) on Adenosine receptor A1 [4] is 895 nM; in assay [2], 1000 nM. The inhibition was found to be 11% in assay [3] and 0% in [6].

As to `CCCOC(=O)c1cnc2c(cnn2CC(Cl)c2ccccc2)c1NC1CC1` (stereo unspecified), the inhibition in assay [6] came to 2%.

In the case of `COc1ccc(CCNc2c(C(=O)OC(C)C)cnc3c2cnn3CC(Cl)c2ccccc2)cc1` (stereo unspecified), the Ki was 7 nM on Adenosine receptor A1 [4]; 17 nM at Adenosine receptor A1 [7]; 7.2 nM at Adenosine receptor A1 [8]; 7.7 nM on Adenosine receptor A1 [9]; 7.94 nM in assay [2]. The inhibition in assay [6] worked out at 52%.

As to `CCOC(=O)c1cnc2c(cnn2CC(Cl)c2ccccc2)c1NCCc1ccc(OC)cc1` (stereo unspecified), the results for the Ki (at Adenosine receptor A1 [4]; at Adenosine receptor A1 [7]; in assay [2]) were 10 nM, 25 nM and 10 nM, respectively. Besides, the inhibition in assay [6] turned out to be 49%.

For the compound `CCCNc1c(C(=O)OC(C)C)cnc2c1cnn2CC(Cl)c1ccccc1` (stereo unspecified), the Ki on Adenosine receptor A1 [4] is 24 nM; in [2], 20 nM. In addition, the inhibition in assay [3] is 11%; in assay [6], 0%.

Take `CC(C)OC(=O)c1cnc2c(cnn2CC(Cl)c2ccccc2)c1NCCc1ccccc1Cl` (stereo unspecified): the inhibition constant (Ki) at Adenosine receptor A1 [4] was 44 nM; in assay [2] it was 39.8 nM. The compound also came in with an inhibition in [3] of 13%.

In the case of `CC(C)OC(=O)c1cnc2c(cnn2CC(Cl)c2ccccc2)c1NCCc1cccc(Cl)c1` (stereo unspecified), the inhibition constant Ki (at Adenosine receptor A1 [4]; in assay [2]) was 100 nM each time. Further, the inhibition in assay [3] amounted to 14%.

As to `CC(C)OC(=O)c1cnc2c(cnn2CC(Cl)c2ccccc2)c1NCCc1ccc(Cl)cc1` (stereo unspecified), the Ki is 41 nM on Adenosine receptor A1 [4] and 39.8 nM in assay [2]. In [3], this compound came in with an inhibition of 27%.

Turning to `CCOC(=O)c1cnc2c(cnn2CC(Cl)c2ccccc2)c1NCCc1ccc(Cl)cc1` (stereo unspecified), the inhibitory constant (Ki) is 19 nM on Adenosine receptor A1 [4], 153 nM at Adenosine receptor A1 [7] and 20 nM in assay [2]. Besides, the figures for the inhibition in assay [3] and in assay [6] were 63% and 46%, respectively.

Take `CCCNc1c(C(=O)OCCC)cnc2c1cnn2CC(Cl)c1ccccc1` (stereo unspecified): the Ki is 145 nM on Adenosine receptor A1 [4], 1390 nM in assay [5] and 158 nM in assay [2].

For the compound `CCCOC(=O)c1cnc2c(cnn2CC(Cl)c2ccccc2)c1N1CCOCC1` (stereo unspecified), the Ki on Adenosine receptor A1 [4] was 2150 nM; in assay [2], 2000 nM. This compound had an inhibition in assay [3] of 31%.

Consider `COC(=O)c1cnc2c(cnn2CC(Cl)c2ccccc2)c1N1CCCC1` (stereo unspecified), for which the inhibitory constant (Ki) is 4240 nM on Adenosine receptor A1 [4] and 3980 nM in assay [2]. For the same compound, in assay [3], the inhibition turned out to be 0%.

With `CCOC(=O)c1cnc2c(cnn2CC(Cl)c2ccccc2)c1NCCc1ccc(F)cc1` (stereo unspecified), the Ki is 12 nM on Adenosine receptor A1 [4], 16 nM on Adenosine receptor A1 [7] and 12.6 nM in assay [2]. Besides, the values for the inhibition in assay [3] and in assay [6] were 30% and 37%, respectively.

On to `CCOC(=O)c1cnc2c(cnn2CC(Cl)c2ccccc2)c1NCCc1ccccc1F` (stereo unspecified), for which the Ki was 16 nM on Adenosine receptor A1 [4], 29 nM on Adenosine receptor A1 [7] and 15.8 nM in assay [2]. For the same compound, in assay [6], the inhibition came to 53%.

As to `CCOC(=O)c1cnc2c(cnn2CC(Cl)c2ccccc2)c1NCCc1cccc(F)c1` (stereo unspecified), the Ki at Adenosine receptor A1 [4] was 33 nM; in [2], 31.6 nM. Moreover, the inhibition in assay [3] is 25%.

With `COC(=O)c1cnc2c(cnn2CC(Cl)c2ccccc2)c1NCCc1ccc(C)cc1` (stereo unspecified), the inhibitory constant (Ki) at Adenosine receptor A1 [4] was 15 nM; at Adenosine receptor A1 [7] it was 148 nM; in [2], 15.8 nM. The inhibition was found to be 26% in [3] and 40% in assay [6].

For `COC(=O)c1cnc2c(cnn2CC(Cl)c2ccccc2)c1NCCc1ccccc1` (stereo unspecified), the Ki on Adenosine receptor A1 [4] was 88 nM; in assay [5], 1230 nM; in assay [2] it was 79.4 nM. Moreover, in assay [6], the inhibition was found to be 0%.

Turning to `CCCCOC(=O)c1cnc2c(cnn2CC(Cl)c2ccccc2)c1N1CCOCC1` (stereo unspecified), the inhibition in assay [1] turned out to be 63%; in assay [3], 16%. The compound also showed an inhibitory constant (Ki) in [2] of 10000 nM.

As to `CC(C)OC(=O)c1cnc2c(cnn2CC(Cl)c2ccccc2)c1NC1CC1` (stereo unspecified), the Ki on Adenosine receptor A1 [4] was 36 nM; in assay [2], 31.6 nM. This compound came in with an inhibition in [6] of 0%.

`COC(=O)c1cnc2c(cnn2CC(Cl)c2ccccc2)c1NCCc1ccc(OC)cc1` (stereo unspecified): the Ki was 6 nM at Adenosine receptor A1 [4]; 94 nM on Adenosine receptor A1 [7]; 6.3 nM at Adenosine receptor A1 [8]; 7.3 nM on Adenosine receptor A1 [9]; 6.31 nM in [2]. Moreover, the inhibition in assay [6] is 41%.
